ChEMBL document CHEMBL1687714, “Genetic analysis of fenhexamid-resistant field isolates of the phytopathogenic fungus Botrytis cinerea” (Antimicrob Agents Chemother, 2008)
≈ marks a conversion by molar mass, not a printed value. Calls of active or inactive are those of the source. The rule behind the calls is not given here.

Key:
Format in all cases: functional, organism-based
Botrytis cinerea [1] = assay: Antifungal activity against highly fenhexamid-resistant Botrytis cinerea 264 assessed as inhibition of germ tube elongation after 24 hrs; conditions: Botrytis cinerea, 264, 24 h
Botrytis cinerea [2] = assay: Antifungal activity against highly fenhexamid-resistant Botrytis cinerea MK3-9 assessed as inhibition of germ tube elongation after 24 hrs; conditions: MK3-9, 24 h
Botrytis cinerea [3] = assay: Antifungal activity against highly fenhexamid-resistant Botrytis cinerea MK5-2 assessed as inhibition of germ tube elongation after 24 hrs; conditions: MK5-2, 24 h
Botrytis cinerea [4] = assay: Antifungal activity against Botrytis cinerea 286 harboring TELerg S336C mutant at 10 ug/ml relative to wild-type
Summary of the method: (§1)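 In the dominance test, the recipient strains 453b and 286 were transformed with different erg27 alleles. Spores of the transformants were grown on YSS medium containing fenhexamid at different concentrations and 50 µg ml–1 hygromycin B. Parental strains were grown without hygromycin. Growth was scored after 7 days at 21°C.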

Botrytis cinerea [5] = assay: Antifungal activity against moderately to slightly fenhexamid-resistant Botrytis cinerea 453b assessed as inhibition of germ tube elongation after 24 hrs
Botrytis cinerea [6] = assay: Antifungal activity against HydR3 deficient Botrytis cinerea 453 harboring TELerg N369D mutant at 10 ug/ml relative to wild-type; summary of the method: as §1
Botrytis cinerea [7] = assay: Antifungal activity against highly fenhexamid-resistant Botrytis cinerea MK5-14 assessed as inhibition of germ tube elongation after 24 hrs; conditions: MK5-14, 24 h
Botrytis cinerea [8] = assay: Antifungal activity against highly fenhexamid-resistant Botrytis cinerea 05-221 assessed as inhibition of germ tube elongation after 24 hrs; conditions: 05-221, 24 h

## CC1(C(=O)Nc2ccc(O)c(Cl)c2Cl)CCCCC1 [FENHEXAMID]
Botrytis cinerea [1]
  EC50: > 10 µg/mL
Botrytis cinerea [2]
  EC50: > 5 µg/mL
Botrytis cinerea [3]
  EC50: > 5 µg/mL
Botrytis cinerea [4]
  Activity: inactive
Botrytis cinerea [5]
  EC50: 2 µg/mL (≈ 6.62 µM)
Botrytis cinerea [6]
  Activity: inactive
Botrytis cinerea [7]
  EC50: > 5 µg/mL
Botrytis cinerea [8]
  EC50: > 10 µg/mL
